In ChEMBL document CHEMBL1148736, “N-Acylthiadiazolines, a new class of liver X receptor agonists with selectivity for LXRbeta” (J Med Chem, 2007):

Assays:
[1] = molecular target: T1, Oxysterols receptor LXR-alpha (Homo sapiens, UniProt Q13133); assay: Agonist activity at GAL-linked human LXRalpha expressed in THP1 cells assessed as stimulation of coactivator recruitment by FRET assay; format: functional
T1 sequence (Q13133 whole entry): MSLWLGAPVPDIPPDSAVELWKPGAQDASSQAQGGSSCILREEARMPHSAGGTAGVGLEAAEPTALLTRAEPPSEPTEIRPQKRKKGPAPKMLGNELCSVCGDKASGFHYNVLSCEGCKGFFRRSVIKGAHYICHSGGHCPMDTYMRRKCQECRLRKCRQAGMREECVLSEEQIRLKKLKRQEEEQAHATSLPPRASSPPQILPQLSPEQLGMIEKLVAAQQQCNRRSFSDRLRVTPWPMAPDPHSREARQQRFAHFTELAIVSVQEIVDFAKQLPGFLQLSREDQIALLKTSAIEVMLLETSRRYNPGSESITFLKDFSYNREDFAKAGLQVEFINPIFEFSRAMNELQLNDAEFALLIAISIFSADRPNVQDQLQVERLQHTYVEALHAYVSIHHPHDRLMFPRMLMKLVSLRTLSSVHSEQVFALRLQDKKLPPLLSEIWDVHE
Method in brief: (§1)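 Cell-free TR-FRET coactivator recruitment: 20 nM His-tagged hLXRα or hLXRβ, 300 nM biotinylated SRC-1 peptide, Eu-anti-His antibody, APC-streptavidin. 12-point curves from 20 µM; 1 h at 37 °C. Duplicate. %E = maximal coactivator recruitment relative to reference dual agonist in same experiment.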

[2] = molecular target: T2, Oxysterols receptor LXR-alpha (Homo sapiens) (UniProt Q13133); assay: Agonist activity at GAL-linked human LXRalpha expressed in THP1 cells assessed as stimulation of co-activator recruitment by FRET assay relative to GW-3965; format: functional; method in brief: as §1
T2 sequence (whole entry): T1 sequence (Q13133 whole entry)

[3] = molecular target: T3, Oxysterols receptor LXR-beta (Homo sapiens, UniProt P55055); assay: Agonist activity at GAL-linked human LXRbeta expressed in THP1 cells assessed as stimulation of co-activator recruitment by FRET assay; format: functional; method in brief: as §1
T3 sequence (P55055 whole entry): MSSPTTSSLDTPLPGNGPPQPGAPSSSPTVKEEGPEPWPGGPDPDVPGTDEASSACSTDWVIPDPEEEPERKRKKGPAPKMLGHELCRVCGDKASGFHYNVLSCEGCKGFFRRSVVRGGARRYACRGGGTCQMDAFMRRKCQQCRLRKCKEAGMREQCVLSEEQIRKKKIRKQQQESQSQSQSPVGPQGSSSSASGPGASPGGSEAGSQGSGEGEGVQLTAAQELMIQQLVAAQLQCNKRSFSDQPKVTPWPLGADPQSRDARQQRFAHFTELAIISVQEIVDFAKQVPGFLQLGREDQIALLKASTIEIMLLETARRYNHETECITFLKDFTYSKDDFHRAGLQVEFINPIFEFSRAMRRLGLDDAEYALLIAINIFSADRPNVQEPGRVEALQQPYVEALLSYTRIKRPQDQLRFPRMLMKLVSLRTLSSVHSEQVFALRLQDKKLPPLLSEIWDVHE

[4] = molecular target: T4, Oxysterols receptor LXR-beta (Homo sapiens) (UniProt P55055); assay: Agonist activity at GAL-linked human LXRbeta expressed in THP1 cells assessed as stimulation of co-activator recruitment by FRET assay relative to GW-3965; format: functional; method in brief: as §1
T4 sequence (whole entry): T3 sequence (P55055 whole entry)

THP-1 [5] = assay: Increase in ABCA1 gene expression in THP1 cells at 1 uM relative to GW-3965; format: functional, Homo sapiens
Method in brief: (§2)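 THP-1 cells differentiated with 40 ng/mL PMA for 1 day, then switched to RPMI with 2% lipoprotein-deficient FBS. Compound added 6 h later at 1 or 10 µM in DMSO, incubated 24 h. ABCA1 mRNA by one-step TaqMan qRT-PCR, triplicate, multiplexed with 36B4; fold induction vs DMSO, expressed relative to reference dual agonist.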

THP-1 [6] = assay: Increase in ABCA1 gene expression in THP1 cells at 10 uM relative to GW-3965; format: functional, Homo sapiens; method in brief: as §2

| Structure (SMILES) | EC50 [1] | Efficacy [2] | EC50 [3] | Efficacy [4] | Activity (THP-1 [5]) | Activity (THP-1 [6]) | Activity [4] |
| --- | --- | --- | --- | --- | --- | --- | --- |
| COc1cccc(C2SC(c3ccc(F)cc3)=NN2C(=O)c2cc(F)cc(F)c2)c1OC (stereo not drawn) | 2.1 µM | 40% | 0.47 µM | 95% | 21% | 37% | – |
| COc1cccc(C2SC(c3ccc(Cl)cc3)=NN2C(=O)c2ccccc2)c1OC (stereo not drawn) | – | < 15% | – | – | – | – | < 15% |
| COc1cccc(C2SC(c3ccc(Cl)cc3)=NN2C(=O)c2c(F)cc(F)cc2F)c1 (stereo not drawn) | – | < 15% | 3.7 µM | 60% | – | – | – |
| COc1cccc(C2SC(c3ccc(Cl)cc3)=NN2C(=O)c2ccc(F)cc2F)c1OC (stereo not drawn) | 6.7 µM | 50% | 0.98 µM | 80% | 23% | 40% | – |
| COc1cc(F)c(C(=O)N2N=C(c3ccc(F)cc3)SC2c2cccc(OC)c2OC)c(F)c1 (stereo not drawn) | 0.9 µM | 47% | 0.17 µM | 100% | 81% | 42% | – |
| COc1cccc(C2SC(c3ccc(Cl)c(Cl)c3)=NN2C(=O)c2c(F)cc(F)cc2F)c1OC (stereo not drawn) | – | < 15% | > 10 µM | 51% | 18% | 46% | – |
| COc1cccc(C2SC(c3ccc(F)c(F)c3)=NN2C(=O)c2cccc(F)c2)c1OC (stereo not drawn) | 1.5 µM | 30% | 0.56 µM | 83% | 27% | 47% | – |
| O=C(c1c(F)cc(F)cc1F)N1N=C(c2ccc(F)cc2)SC1c1ccccc1OC(F)F (stereo not drawn) | 1.9 µM | 76% | 0.15 µM | 90% | 26% | – | – |
| COc1cccc(C2SC(c3ccc(F)cc3)=NN2C(=O)c2cccc(Cl)c2)c1OC (stereo not drawn) | – | < 15% | 0.25 µM | 82% | 13% | 36% | – |
| O=C(c1c(F)cc(F)cc1F)N1N=C(c2ccc(Cl)cc2)SC1c1ccccc1OC(F)(F)F (stereo not drawn) | – | < 15% | 3.4 µM | 31% | – | 23% | – |
| COc1cccc(C2SC(c3ccc(F)cc3)=NN2C(=O)c2c(F)ccc(F)c2F)c1OC (stereo not drawn) | – | < 15% | 0.97 µM | 74% | 35% | 42% | – |
| COc1cc(F)ccc1C1SC(c2ccc(F)cc2)=NN1C(=O)c1c(F)cc(F)cc1F (stereo not drawn) | 0.07 µM | 92% | 0.006 µM | 100% | 99% | 59% | – |
| COc1ccccc1C1SC(c2ccc(Cl)cc2)=NN1C(=O)c1c(F)cc(F)cc1F (stereo not drawn) | 0.18 µM | 80% | 0.035 µM | 110% | 57% | 54% | – |
| COc1cccc(C2SC(c3ccc(Cl)cc3)=NN2C(=O)c2ccccc2F)c1OC (stereo not drawn) | – | < 15% | 7.7 µM | 48% | – | – | – |
| COc1cccc(C2SC(c3ccc(F)cc3)=NN2C(=O)c2c(F)cc(Br)cc2F)c1OC (stereo not drawn) | 0.9 µM | 43% | 0.16 µM | 92% | – | 42% | – |
| COc1cccc(C2SC(c3ccc(F)cc3)=NN2C(=O)c2cc(F)c(F)c(OC)c2F)c1OC (stereo not drawn) | 0.7 µM | 64% | 0.081 µM | 100% | 30% | 59% | – |
| COc1cccc(C2SC(c3ccc(C)cc3)=NN2C(=O)c2c(F)cc(F)cc2F)c1OC (stereo not drawn) | 1.4 µM | 52% | 0.2 µM | 98% | 24% | 34% | – |
| COc1ccccc1C1(C)SC(c2ccc(F)cc2)=NN1C(=O)c1c(F)cc(F)cc1F (stereo not drawn) | – | < 15% | 4 µM | 50% | – | – | – |
| COc1cccc(C2SC(c3ccc(F)cc3)=NN2C(=O)c2cc(F)c(F)cc2F)c1OC (stereo not drawn) | – | < 15% | 0.6 µM | 40% | 30% | 48% | – |
